The subject of one series is Mus musculus. The experiment in a line: Antitumor activity in human medulloblastoma cells xenografted in CB17/SCID mouse assessed as increase in NeuroD1 expression at 50 mg/kg po, administered once a day by Western blot analysis. The class given is functional, organism-based.
In series [1] the test system is Medulloblastoma cell. The experiment in a line: Antiproliferative activity in Ptch1-deficient mouse medulloblastoma cell after 48 hrs by CCK-8 assay. It is filed as functional, cell-based. In outline:
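MB cells from tumors of 30-week-old Ptch1+/− mice, dissociated by papain digestion and purified on a 35%/65% Percoll gradient. Cells were treated with a range of inhibitor concentrations for 48 h and viability was read by CCK8 assay. IC50 was taken as the concentration giving 50% inhibition of viability.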

The test system of series [2] is Medulloblastoma cell. The experiment in a line: Increase of apoptosis in human medulloblastoma cells xenografted in CB17/SCID mouse assessed as cleaved caspase-3 expression at 100 mg/kg po, administered once a day by immunocytochemistry analysis. The class given is functional, organism-based.
Series [3] is described as follows: Toxicity in CB17/SCID mouse xenografted with human medulloblastoma cells asessed as body weight loss at 50 mg/kg po, administered once a day. The class given is organism-based. The settings on record: in vivo.
For series [4], the system named is Medulloblastoma cell. The experiment in a line: Antitumor activity in human medulloblastoma cells xenografted in CB17/SCID mouse assessed as increase in NeuroD1 expression at 100 mg/kg po, administered once a day by Western blot analysis. The class given is functional, organism-based.
Series [5] has as its system Medulloblastoma cell. Put plainly: Induction of cell differentiation activity in human medulloblastoma cells xenografted in CB17/SCID mouse assessed as increase in NeuN expression at 50 mg/kg po, administered once a day by immunocytochemistry analysis. The class given is functional, organism-based.
Series [6] has as its system Medulloblastoma cell. Put plainly: Induction of cell differentiation activity in human medulloblastoma cell assessed as increase in p27/Kip1+ cells at 1 uM after 48 hrs by immunocytochemistry analysis. It is filed as functional, cell-based. In outline:
(§1)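 Cultured MB cells were exposed to inhibitor at 1 μM for 48 h, with DMSO as the vehicle control. Cells were pulsed with BrdU for 2 h, then immunostained for BrdU (proliferation) or p27/Kip1 (differentiation), with DAPI nuclear counterstain. Read-out was the percentage of positive cells.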

In series [7] the test system is Medulloblastoma cell. The experiment in a line: Upregulation in NeuroD1 protein expression in human medulloblastoma cell by Western blot analysis. It is filed as functional, cell-based.
Series [8] relates to Medulloblastoma cell. The experiment in a line: Antiproliferative activity in human medulloblastoma cell assessed as decrease in BrdU+ cells at 1 uM after 48 hrs by immunocytochemistry analysis relative to vehicle control. The class given is functional, cell-based. The method, boiled down: as §1
In series [9] the test system is Medulloblastoma cell. Put plainly: Antitumor activity in human medulloblastoma cells xenografted in CB17/SCID mouse at 50 mg/kg po, administered once a day. The class given is functional, organism-based.
Series [10] relates to Medulloblastoma cell. Put plainly: Increase of apoptosis in human medulloblastoma cells xenografted in CB17/SCID mouse assessed as cleaved caspase-3 expression at 50 mg/kg po, administered once a day by immunocytochemistry analysis. The class given is functional, organism-based.
Series [11] is described as follows: Toxicity in CB17/SCID mouse xenografted with human medulloblastoma cells asessed as body weight loss at 100 mg/kg po, administered once a day. It is filed as organism-based. To be noted: in vivo.
The test system of series [12] is Medulloblastoma cell. The experiment in a line: Antitumor activity in human medulloblastoma cells xenografted in CB17/SCID mouse at 100 mg/kg po, administered once a day. It is filed as functional, organism-based.
Series [13] deals with Medulloblastoma cell. The experiment in a line: Antitumor activity in human medulloblastoma cells xenografted in CB17/SCID mouse assessed as decrease in Ki67+ cells at 100 mg/kg po, administered once a day by immunocytochemistry analysis. The class given is functional, organism-based.
Series [14] deals with Cerebellar granule neurone. The experiment in a line: Antiproliferative activity in wild-type mouse SmoA1-expressing cerebellar granule neurone cells at P7 at 2 uM for 48h by immunocytochemistry analysis. It is filed as functional, cell-based. In outline:
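Cerebellar granule neuron precursors from wild-type pups were infected with SmoA1-GFP lentivirus. 48 h after infection they were treated with inhibitor at 2 μM for 48 h, with DMSO as control. Proliferation was scored as the percentage of EdU+ cells among infected cells by immunostaining.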

The subject of series [15] is Medulloblastoma cell. The experiment in a line: Induction of cell differentiation activity in human medulloblastoma cells xenografted in CB17/SCID mouse assessed as increase in NeuN expression at 100 mg/kg po, administered once a day by immunocytochemistry analysis. It is filed as functional, organism-based.
The test system of series [16] is Medulloblastoma cell. The experiment in a line: Antitumor activity in human medulloblastoma cells xenografted in CB17/SCID mouse assessed as decrease in Ki67+ cells at 50 mg/kg po, administered once a day by immunocytochemistry analysis. The class given is functional, organism-based.

Each structure is given as a SMILES string. The source made the active and inactive calls. The rule behind the calls is not given here.

On to `CCCc1cc(C)[nH]c(=O)c1CNC(=O)c1cc(-c2ccc(N3CCN(C(C)C)CC3)nc2)cc2c1cnn2C(C)C`, for which the result in the series on Mus musculus, in the series with Medulloblastoma cell [2], in the series on Medulloblastoma cell [4], with Medulloblastoma cell [5], in the series with Medulloblastoma cell [6] and with Medulloblastoma cell [7] was Active. For the same compound, the outcome (in the series with Medulloblastoma cell [8]; in the series with Medulloblastoma cell [9]; with Medulloblastoma cell [10]; in the series on Medulloblastoma cell [12]; in the series on Medulloblastoma cell [13]; in series [14]) was Active. The result with Medulloblastoma cell [15] and in the series on Medulloblastoma cell [16] was Active. In the series on Medulloblastoma cell [1], this compound registered an IC50 of 2.08 µM. In addition, the Activity entry in series [3] and in series [11] was “Non-Toxic” each time.

In the case of `CC[C@H](C)n1cc(C)c2c(C(=O)NCc3c(C)cc(C)[nH]c3=O)cc(-c3ccc(N4CCNCC4)nc3)cc21` [GSK2816126], the outcome with Mus musculus, with Medulloblastoma cell [2], with Medulloblastoma cell [4], in the series on Medulloblastoma cell [5], with Medulloblastoma cell [6] and in the series with Medulloblastoma cell [7] was Active. The outcome (in the series on Medulloblastoma cell [8]; in the series on Medulloblastoma cell [9]; with Medulloblastoma cell [10]; in the series on Medulloblastoma cell [12]; in the series on Medulloblastoma cell [13]; in series [14]) was Active. Moreover, the result in the series with Medulloblastoma cell [15] and with Medulloblastoma cell [16] was Active. This compound had an IC50 in the series on Medulloblastoma cell [1] of 4.64 µM. The Activity entry in series [3] and in series [11] was “Non-Toxic” throughout.

On to `CCN(c1cc(-c2ccc(CN3CCOCC3)cc2)cc(C(=O)NCc2c(C)cc(C)[nH]c2=O)c1C)C1CCOCC1` [TAZEMETOSTAT], for which the result with Mus musculus, with Medulloblastoma cell [2], in the series on Medulloblastoma cell [4], with Medulloblastoma cell [5], with Medulloblastoma cell [6] and in the series on Medulloblastoma cell [7] was Active. Also, the result (in the series with Medulloblastoma cell [8]; in the series on Medulloblastoma cell [9]; in the series on Medulloblastoma cell [10]; in the series with Medulloblastoma cell [12]; in the series on Medulloblastoma cell [13]; in series [14]) was Active. Besides, the outcome in the series with Medulloblastoma cell [15] and in the series with Medulloblastoma cell [16] was Active. In addition, in the series on Medulloblastoma cell [1], half-maximal inhibition (IC50) was put at 8.74 µM. Moreover, the Activity entry in series [3] and in [11] was “Non-Toxic” each time.

The values above are taken from ChEMBL document CHEMBL5712092, “NeuroD1 Dictates Tumor Cell Differentiation in Medulloblastoma” (Cell Rep, 2020).
